Results from ChEMBL document CHEMBL3352053, “New silibinin glyco-conjugates: synthesis and evaluation of antioxidant properties” (Bioorg Med Chem Lett, 2014).

What was measured:
[1] = Antioxidant activity assessed as DPPH radical scavenging activity after 10 mins; assay type: physicochemical
Method in brief: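 Freshly prepared DPPH solution in test tubes; analogue solutions (1 mM–1 µM) added to a final volume of 2.25 mL. Absorbance read at 515 nm after 10 min. References prepared as 1 mM methanol stocks. IC50 calculated from at least three independent experiments.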

[2] = Inhibition of xanthine oxidase in human MKN28 cells assessed as inhibition of xanthine oxidase-induced cell damage by measuring cell viability at 10 to 200 uM after 48 hrs by MTT assay; assay type: cell-based; settings: mkn-28, 48 h
Method in brief: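 MKN28 cells pre-incubated with compounds (10–200 µM) for 1–48 h, washed, then exposed for 2 h to xanthine (1 mM) plus xanthine oxidase to induce oxidative stress. Controls were serum-free medium alone, and serum-free medium followed by X–XO. Viability read by MTT assay. Mean ± SD from three separate experiments run in duplicate.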

[3] = Toxicity in human MKN28 cells assessed as cell viability at 10 to 200 uM after 48 hrs by MTT assay; assay type: cell-based, MKN-28; settings: read-out: Activity
Method in brief: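 MKN28 cells incubated under basal conditions with compounds (10–200 µM) for 1–48 h, with serum-free medium as control. Viability read by MTT assay. Mean ± SD from three separate experiments run in duplicate.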

IC50 [1] [µM] | SMILES | Activity [2] [%] | viability at 48 h, up to 200 µM [3] [%]
392 | COc1cc(C2Oc3cc([C@H]4Oc5cc(O)cc(O)c5C(=O)[C@@H]4O)ccc3OC2CO)ccc1O (stereo partly specified) [SILIBININ] | 42.4 | 45.3
108 | COc1cc([C@H]2Oc3cc([C@H]4Oc5cc(O)cc(O)c5C(=O)[C@@H]4O)ccc3O[C@H]2COP(=O)([O-])OC2O[C@H](CO)[C@@H](O)[C@H](O)[C@@H]2O)ccc1O.[Na+] (stereo partly specified) | 42.3 | 89.5
302 | COc1cc([C@H]2Oc3cc([C@H]4Oc5cc(O)cc(O)c5C(=O)[C@@H]4O)ccc3O[C@H]2COP(=O)([O-])OC2O[C@H](CO)[C@@H](O)[C@H](O)[C@H]2O)ccc1O.[Na+] (stereo partly specified) | 42.7 | 89.2
27 | COc1cc([C@H]2Oc3cc(-c4oc5cc(O)cc(O)c5c(=O)c4O)ccc3O[C@@H]2CO)ccc1O |  | 

Continued, molecule first:

SMILES | IC50 [1] [µM] | Activity [2] [%] | viability at 48 h, up to 200 µM [3] [%]
COc1cc([C@H]2Oc3cc([C@H]4Oc5cc(O)cc(O)c5C(=O)[C@@H]4O)ccc3O[C@H]2COP(=O)([O-])OC2O[C@H](CO)[C@H](O)[C@H](O)[C@H]2O)ccc1O.[Na+] (stereo partly specified) | 233 | 42.8 | 84.1
COc1cc([C@H]2Oc3cc([C@H]4Oc5cc(O)cc(O)c5C(=O)[C@@H]4O)ccc3O[C@H]2COP(=O)([O-])OC2O[C@H](CO)[C@H](OC3O[C@H](CO)[C@H](O)[C@H](O)[C@H]3O)[C@H](O)[C@H]2O)ccc1O.[Na+] (stereo partly specified) | 155 | 48.4 | 91.8
